Results reported in ChEMBL document CHEMBL1129609, “Synthesis and antiviral activity evaluation of some new aminoadamantane derivatives. 2” (1996).
Converted amounts (≈) assume the structure as drawn.

Assays:
Enterovirus C = experiment: Antiviral activity against polio 1 virus infected HeLa cell lines.; assay type: functional
Procedure, shortened: (§1)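 Vero (African green monkey kidney), HeLa (human epithelial) or HEL (human embryonic lung) cell monolayers infected with the virus. Readout is the minimum inhibitory concentration that reduces virus-induced cytopathicity by 50%. Values are averages of at least two separate experiments.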

Semliki Forest virus = experiment: Antiviral activity against Semliki forest virus infected Vero cell lines.; assay type: functional; procedure, shortened: as §1
Vaccinia virus = experiment: Antiviral activity against vaccinia virus infected HEF cell lines.; assay type: functional; conditions: Orthopoxvirus vaccinia
Procedure, shortened: (§2)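 Human embryonic fibroblasts, from embryonic lung or embryonic skin-muscle, infected with the virus. Endpoint is the minimum inhibitory concentration that reduces virus-induced cytopathicity by 50%. Values are averages of at least two separate experiments.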

Sindbis virus = experiment: Antiviral activity against sindbis virus infected Vero cell lines.; assay type: functional; procedure, shortened: as §1
[1] = tested on: Vesicular stomatitis virus; experiment: Antiviral activity against vesicular stomatitis virus infected HEF cell lines.; assay type: functional; procedure, shortened: as §2
Human alphaherpesvirus 3 [2] = experiment: Antiviral activity against TK+VZV virus infected HEL cell lines.; assay type: functional; procedure, shortened: as §1
MDCK [3] = experiment: Antiviral activity of compound was tested against morphology virus infec+ted MDCK cell lines.; assay type: functional; conditions: Canis lupus familiaris
[4] = Antiviral activity against influenza A,H2N2 virus infected MDCK cell lines.; assay type: functional
[5] = tested on: Human immunodeficiency virus 2; experiment: Antiviral activity against HIV-2 virus infected CEM cell lines.; assay type: functional, CCRF-CEM
Human alphaherpesvirus 1 [6] = experiment: Antiviral activity against TK-HSV-1 virus infected HEF cell lines.; assay type: functional; procedure, shortened: as §2
[7] = tested on: Vesicular stomatitis virus; experiment: Antiviral activity against vesicular stomatitis virus infected HeLa cell lines.; assay type: functional; procedure, shortened: as §1
Coxsackievirus B4 [8] = experiment: Antiviral activity against Coxsackie B4 virus infected vero cell lines.; assay type: functional; conditions: Enterovirus B; procedure, shortened: as §1
Human alphaherpesvirus 2 = experiment: Antiviral activity against HSV-2 virus infected HEF cell lines.; assay type: functional; procedure, shortened: as §2
HEL = experiment: Inhibition of HEL cell proliferation.; assay type: functional; conditions: Homo sapiens
Procedure, shortened: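 Human embryonic lung fibroblasts were used for the proliferation assay. The value is the concentration that reduces cell proliferation by 50%, averaged from at least two separate experiments.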

Vero = experiment: Effects on cell morphology of Vero cell lines.; assay type: functional; conditions: Chlorocebus sabaeus
Procedure, shortened: (§3)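 HeLa (human epithelial) or Vero (African green monkey kidney) cells were examined under the microscope for changes in normal morphology. The value is the minimum concentration causing a detectable alteration, averaged from at least two separate experiments.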

HEF = experiment: Effects on cell morphology of HEF cell lines.; assay type: functional; conditions: Homo sapiens
Procedure, shortened: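 Human embryonic skin-muscle fibroblasts were examined under the microscope for changes in normal cell morphology. The value is the minimum concentration causing a microscopically detectable alteration, averaged from at least two separate experiments.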

[9] = tested on: Mammalian orthoreovirus 1; experiment: Antiviral activity against Reo 1 virus infected vero cell lines.; assay type: functional; procedure, shortened: as §1
[10] = Antiviral activity against influenza A,H3N2 virus infected MDCK cell lines.; assay type: functional
Human alphaherpesvirus 3 [11] = experiment: Antiviral activity against TK-VZV virus infected HEL cell lines.; assay type: functional; procedure, shortened: as §1
Human alphaherpesvirus 1 [12] = experiment: Antiviral activity against HSV-1 virus infected HEF cell lines.; assay type: functional; procedure, shortened: as §2
MDCK [13] = experiment: Antiviral activity tested against influenza A,H1N1 virus infected MDCK cell lines.; assay type: functional; conditions: Canis lupus familiaris
Coxsackievirus B4 [14] = experiment: Antiviral activity against Coxsackie B4 virus infected HeLa cell lines.; assay type: functional; conditions: Enterovirus B; procedure, shortened: as §1
CCRF-CEM = experiment: Cytotoxicity against CEM cell lines.; assay type: functional; conditions: Homo sapiens
Human respirovirus 3 = experiment: Antiviral activity against parainfluenza 3 virus infected Vero cell lines.; assay type: functional; procedure, shortened: as §1
[15] = tested on: Human immunodeficiency virus 1; experiment: Antiviral activity against HIV-1 virus infected CEM cell lines.; assay type: functional, CCRF-CEM
Human betaherpesvirus 5 = experiment: Antiviral activity against HCMV virus infected HEL cell lines.; assay type: functional; procedure, shortened: as §1
HeLa = experiment: Effects on cell morphology of HeLa cell lines.; assay type: functional; conditions: Homo sapiens; procedure, shortened: as §3
Influenza B virus = experiment: Antiviral activity against influenza B virus infected MDCK cell lines.; assay type: functional

Compound | MIC50 (Enterovirus C) | MIC50 (Semliki Forest virus) | MIC50 (Vaccinia virus) | MIC50 (Sindbis virus) | MIC50 [1] | MIC50 (Human alphaherpesvirus 3 [2]) | MIC50 (MDCK [3]) | MIC50 [4] | MIC50 [5] | MIC50 (Human alphaherpesvirus 1 [6]) | MIC50 [7] | MIC50 (Coxsackievirus B4 [8]) | MIC50 (Human alphaherpesvirus 2) | MIC50 (HEL) | MIC50 (Vero) | MIC50 (HEF) | MIC50 [9] | MIC50 [10] | MIC50 (Human alphaherpesvirus 3 [11]) | MIC50 (Human alphaherpesvirus 1 [12]) | other results
C1CCC2(CC1)CCCN2CC12CC3CC(CC(C3)C1)C2 | > 100 µg/mL | > 100 µg/mL | > 40 µg/mL | > 100 µg/mL | > 40 µg/mL | 30 µg/mL (≈ 104 µM) | > 250 µg/mL | > 100 µg/mL | > 20 µg/mL | > 40 µg/mL | 100 µg/mL (≈ 348 µM) | > 100 µg/mL | > 40 µg/mL | > 50 µg/mL | > 200 µg/mL | 100 µg/mL (≈ 348 µM) | > 100 µg/mL | > 100 µg/mL | 20 µg/mL (≈ 69.6 µM) | > 40 µg/mL | MIC50 (MDCK [13]): > 150 µg/mL; MIC50 (Coxsackievirus B4 [14]): > 100 µg/mL; MIC50 (CCRF-CEM): 33 µg/mL (≈ 115 µM); MIC50 (Human respirovirus 3): > 100 µg/mL; MIC50 [15]: > 20 µg/mL; MIC50 (Human betaherpesvirus 5): > 50 µg/mL; MIC50 (HeLa): 200 µg/mL (≈ 696 µM); MIC50 (Influenza B virus): > 100 µg/mL
CC1(C)CCCN1CC12CC3CC(CC(C3)C1)C2 | > 200 µg/mL | > 200 µg/mL | > 40 µg/mL | > 200 µg/mL | > 40 µg/mL | > 50 µg/mL | > 250 µg/mL | 35 µg/mL (≈ 141 µM) | > 40 µg/mL | > 40 µg/mL | 100 µg/mL (≈ 404 µM) | > 200 µg/mL | > 40 µg/mL | > 50 µg/mL | > 400 µg/mL | 100 µg/mL (≈ 404 µM) | > 200 µg/mL | > 87 µg/mL | > 50 µg/mL | > 40 µg/mL | MIC50 (MDCK [13]): > 150 µg/mL; MIC50 (Coxsackievirus B4 [14]): > 200 µg/mL; MIC50 (CCRF-CEM): 99 µg/mL (≈ 400 µM); MIC50 (Human respirovirus 3): > 200 µg/mL; MIC50 [15]: > 40 µg/mL; MIC50 (Human betaherpesvirus 5): > 50 µg/mL; MIC50 (HeLa): > 400 µg/mL; MIC50 (Influenza B virus): > 100 µg/mL
CC(C)(C)C1CCCN1CC12CC3CC(CC(C3)C1)C2 (stereo not drawn) | > 100 µg/mL | > 200 µg/mL | > 100 µg/mL | > 200 µg/mL | > 100 µg/mL | 35 µg/mL (≈ 127 µM) | > 250 µg/mL | > 100 µg/mL | > 40 µg/mL | > 100 µg/mL | > 100 µg/mL | > 200 µg/mL | > 100 µg/mL | > 50 µg/mL | 400 µg/mL (≈ 1450 µM) | 200 µg/mL (≈ 726 µM) | > 200 µg/mL | > 100 µg/mL | 20 µg/mL (≈ 72.6 µM) | > 100 µg/mL | MIC50 (MDCK [13]): > 104 µg/mL; MIC50 (Coxsackievirus B4 [14]): > 100 µg/mL; MIC50 (CCRF-CEM): 72 µg/mL (≈ 261 µM); MIC50 (Human respirovirus 3): > 200 µg/mL; MIC50 [15]: > 40 µg/mL; MIC50 (Human betaherpesvirus 5): > 50 µg/mL; MIC50 (HeLa): 200 µg/mL (≈ 726 µM); MIC50 (Influenza B virus): > 100 µg/mL
CN1CCCC1C12CC3CC(CC(C3)C1)C2 (stereo not drawn) | > 400 µg/mL | > 400 µg/mL | > 100 µg/mL | > 400 µg/mL | > 100 µg/mL | > 50 µg/mL | 250 µg/mL (≈ 1140 µM) | 16.5 µg/mL (≈ 75.2 µM) | > 40 µg/mL | > 100 µg/mL | > 400 µg/mL | > 400 µg/mL | > 100 µg/mL | > 50 µg/mL | > 400 µg/mL | 200 µg/mL (≈ 912 µM) | > 400 µg/mL | 60 µg/mL (≈ 274 µM) | > 50 µg/mL | > 100 µg/mL | MIC50 (MDCK [13]): > 34 µg/mL; MIC50 (Coxsackievirus B4 [14]): > 400 µg/mL; MIC50 (CCRF-CEM): 120 µg/mL (≈ 547 µM); MIC50 (Human respirovirus 3): > 400 µg/mL; MIC50 [15]: > 40 µg/mL; MIC50 (Human betaherpesvirus 5): > 50 µg/mL; MIC50 (HeLa): > 400 µg/mL; MIC50 (Influenza B virus): 60 µg/mL (≈ 274 µM)
CN(C)C1(C23CC4CC(CC(C4)C2)C3)CCCC1 | > 100 µg/mL | > 400 µg/mL | > 40 µg/mL | > 400 µg/mL | > 40 µg/mL | 30 µg/mL (≈ 121 µM) | > 250 µg/mL | 19.7 µg/mL (≈ 79.6 µM) | > 40 µg/mL | > 40 µg/mL | > 100 µg/mL | > 400 µg/mL | > 40 µg/mL | 50 µg/mL (≈ 202 µM) | > 400 µg/mL | 100 µg/mL (≈ 404 µM) | > 400 µg/mL | > 100 µg/mL | 30 µg/mL (≈ 121 µM) | > 40 µg/mL | MIC50 (MDCK [13]): > 80 µg/mL; MIC50 (Coxsackievirus B4 [14]): > 100 µg/mL; MIC50 (CCRF-CEM): 70 µg/mL (≈ 283 µM); MIC50 (Human respirovirus 3): > 400 µg/mL; MIC50 [15]: > 40 µg/mL; MIC50 (Human betaherpesvirus 5): 40 µg/mL (≈ 162 µM); MIC50 (HeLa): 200 µg/mL (≈ 808 µM); MIC50 (Influenza B virus): > 100 µg/mL
C1CCC2(NC1)C1CC3CC(C1)CC2C3 (stereo not drawn) | > 400 µg/mL | > 400 µg/mL | > 200 µg/mL | > 400 µg/mL | > 200 µg/mL | > 50 µg/mL | > 250 µg/mL | 0.24 µg/mL (≈ 1.17 µM) | > 40 µg/mL | > 200 µg/mL | > 400 µg/mL | > 400 µg/mL | > 200 µg/mL | > 50 µg/mL | > 400 µg/mL | 400 µg/mL (≈ 1950 µM) | > 400 µg/mL | 43 µg/mL (≈ 209 µM) | > 50 µg/mL | 100 µg/mL (≈ 487 µM) | MIC50 (MDCK [13]): > 35 µg/mL; MIC50 (Coxsackievirus B4 [14]): > 400 µg/mL; MIC50 (CCRF-CEM): 93 µg/mL (≈ 453 µM); MIC50 (Human respirovirus 3): > 400 µg/mL; MIC50 [15]: > 40 µg/mL; MIC50 (Human betaherpesvirus 5): > 50 µg/mL; MIC50 (HeLa): > 400 µg/mL; MIC50 (Influenza B virus): 60 µg/mL (≈ 292 µM)
